Measured values reported in ChEMBL document CHEMBL1177643, “Synthesis, DNA-binding ability and anticancer activity of benzothiazole/benzoxazole-pyrrolo[2,1-c][1,4]benzodiazepine conjugates” (Bioorg Med Chem, 2010).
Several values for one entry are separate records, joined by “and”; a condition that tells them apart may be missing. Equal values may be shown once.

Legend:
[1] = system: Calf thymus DNA; assay: Binding affinity to calf thymus duplex-form DNA assessed as cleavage of pBR322 after 16 hrs by restriction endonuclease digestion assay in presence of BamHI; format: nucleic-acid assay; conditions: Bos taurus
How it was run: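 pBR322 DNA (500 ng) preincubated with compound (5–30 μM) 16 h at 37 °C, then digested with BamHI (20 U) 1 h at 37 °C. Products run on 1% agarose in Tris–acetate EDTA, 80 V, 2 h. Read-out was ethidium bromide staining under UV, with an undigested and a fully digested control.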

[2] = system: CCRF-CEM; assay: Growth inhibition of human CCRF-CEM cells after 48 hrs by sulforhodamine B assay; format: functional
How it was run: (§1)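 Dose–response in each cell line over at least five concentrations at 10-fold dilutions, with 48 h continuous exposure and sulforhodamine B read-out.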

[3] = system: K562; assay: Growth inhibition of human K562 cells after 48 hrs by sulforhodamine B assay; format: functional; conditions: K562, 48 h
How it was run: (§2)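 Panel of 60 human cancer cell lines; for each compound, dose–response curves per cell line measured at a minimum of five concentrations at 10-fold dilutions. Cells exposed continuously to drug for 48 h, and growth was read out by sulforhodamine B staining.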

[4] = Growth inhibition of human […] cells after 48 hrs by sulforhodamine B assay; format: functional; how it was run: as §2
[5] = system: EKVX; assay: Growth inhibition of human EKVX cells after 48 hrs by sulforhodamine B assay; format: functional; how it was run: as §1
[6] = system: NCI-H226; assay: Growth inhibition of human NCI-H226 cells after 48 hrs by sulforhodamine B assay; format: functional; conditions: NCI-H226, 48 h; how it was run: as §2
[7] = system: NCI-H23; assay: Growth inhibition of human NCI-H23 cells after 48 hrs by sulforhodamine B assay; format: functional; conditions: NCI-H23, 48 h; how it was run: as §2
[8] = system: SW-620; assay: Growth inhibition of human SW620 cells after 48 hrs by sulforhodamine B assay; format: functional; conditions: SW-620, 48 h; how it was run: as §2
[9] = system: SNB-19; assay: Growth inhibition of human SNB19 cells after 48 hrs by sulforhodamine B assay; format: functional; conditions: SNB-19, 48 h; how it was run: as §2
[10] = system: M14; assay: Growth inhibition of human M14 cells after 48 hrs by sulforhodamine B assay; format: functional; conditions: M14, 48 h; how it was run: as §2
[11] = system: SK-MEL-2; assay: Growth inhibition of human SK-MEL-2 cells after 48 hrs by sulforhodamine B assay; format: functional; conditions: SK-MEL-2, 48 h; how it was run: as §2
[12] = system: SK-MEL-28; assay: Growth inhibition of human SK-MEL-28 cells after 48 hrs by sulforhodamine B assay; format: functional; conditions: SK-MEL-28, 48 h; how it was run: as §2
[13] = system: SK-MEL-5; assay: Growth inhibition of human SK-MEL-5 cells after 48 hrs by sulforhodamine B assay; format: functional; conditions: SK-MEL-5, 48 h; how it was run: as §2
[14] = system: OVCAR-3; assay: Growth inhibition of human OVCAR-3 cells after 48 hrs by sulforhodamine B assay; format: functional; conditions: OVCAR-3, 48 h; how it was run: as §2
[15] = system: OVCAR-4; assay: Growth inhibition of human OVCAR4 cells after 48 hrs by sulforhodamine B assay; format: functional; conditions: OVCAR-4, 48 h; how it was run: as §2
[16] = system: SK-OV-3; assay: Growth inhibition of human SKOV3 cells after 48 hrs by sulforhodamine B assay; format: functional; conditions: SK-OV-3, 48 h; how it was run: as §2
[17] = system: SN12C; assay: Growth inhibition of human SN12C cells after 48 hrs by sulforhodamine B assay; format: functional; how it was run: as §2
[18] = system: UO-31; assay: Growth inhibition of human UO31 cells after 48 hrs by sulforhodamine B assay; format: functional; conditions: UO-31, 48 h; how it was run: as §2
[19] = system: DU-145; assay: Growth inhibition of human DU145 cells after 48 hrs by sulforhodamine B assay; format: functional; conditions: DU-145, 48 h; how it was run: as §1
[20] = system: MDA-MB-231; assay: Growth inhibition of human MDA-MB-231 cells after 48 hrs by sulforhodamine B assay; format: functional; conditions: MDA-MB-231, 48 h; how it was run: as §2
[21] = system: T47D; assay: Growth inhibition of human T47D cells after 48 hrs by sulforhodamine B assay; format: functional; how it was run: as §2
[22] = system: A-375; assay: Cell cycle arrest in human A375 cells assessed as accumulation at G0 phase at 0.5 uM after 24 hrs using propidium iodide staining by flow cytometry; format: functional
How it was run: (§3)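 A375 cells (5×10^5) grown 24 h, then exposed to compound 24 h (DMSO control). Trypsin–EDTA harvest, fixed in ice-cold 70% ethanol at 4 °C 30 min, RNase A 37 °C 30 min, propidium iodide staining. DNA content measured by flow cytometry on 20,000 events, gated as sub-G1/G0, G1, S and G2/M.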

[23] = system: A-375; assay: Cell cycle arrest in human A375 cells assessed as accumulation at G1 phase at 0.5 uM after 24 hrs using propidium iodide staining by flow cytometry; format: functional; how it was run: as §3
[24] = system: A-375; assay: Cell cycle arrest in human A375 cells assessed as accumulation at G1 phase at 1 uM after 24 hrs using propidium iodide staining by flow cytometry; format: functional; how it was run: as §3
[25] = system: A-375; assay: Cell cycle arrest in human A375 cells assessed as accumulation at G2/M phase at 1 uM after 24 hrs using propidium iodide staining by flow cytometry; format: functional; how it was run: as §3
[26] = system: A-375; assay: Cell cycle arrest in human A375 cells assessed as accumulation at G0/G1 phase at 1 uM after 24 hrs using propidium iodide staining by flow cytometry; format: functional; how it was run: as §3
[27] = system: A-375; assay: Cell cycle arrest in human A375 cells assessed as accumulation at sub-G0 phase at 1 uM after 24 hrs using propidium iodide staining by flow cytometry; format: functional; how it was run: as §3
[28] = system: HT-29; assay: Antitumor activity against human HT-29 cells xenografted in SCID mouse assessed as reduction tumor volume at 30 mg/kg, ip measured on day 1; format: functional; conditions: route intraperitoneal
How it was run: (§4)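 HT29 xenografts in scid mice; dosing ip on days 1, 5 and 9 (q4d), 5 or 10 mg/kg per dose (total 15 or 30 mg/kg); vehicle control group. Tumour volume, body weight and toxicity followed for 35 days. Relative tumour volume = volume on given day / volume on day 1; T/C = mean RTV treated / mean RTV control.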

[29] = system: HT-29; assay: Antitumor activity against human HT-29 cells xenografted in SCID mouse assessed as reduction tumor volume at 15 mg/kg, ip measured on day 5; format: functional; conditions: route intraperitoneal; how it was run: as §4
[30] = system: HT-29; assay: Antitumor activity against human HT-29 cells xenografted in SCID mouse assessed as reduction tumor volume at 30 mg/kg, ip measured on day 17; format: functional; conditions: route intraperitoneal; how it was run: as §4
[31] = system: HT-29; assay: Antitumor activity against human HT-29 cells xenografted in SCID mouse assessed as reduction tumor volume at 15 mg/kg, ip measured on day 25; format: functional; conditions: route intraperitoneal; how it was run: as §4
[32] = system: HT-29; assay: Antitumor activity against human HT-29 cells xenografted in SCID mouse assessed as reduction tumor volume at 15 mg/kg, ip measured on day 28; format: functional; conditions: route intraperitoneal; how it was run: as §4
[33] = system: HT-29; assay: Antitumor activity against human HT-29 cells xenografted in SCID mouse assessed as reduction tumor volume at 15 mg/kg, ip measured on day 32; format: functional; conditions: route intraperitoneal; how it was run: as §4
[34] = Toxicity in SCID mouse; format: organism-based; conditions: in vivo
[35] = system: Mus musculus; assay: Toxicity in SCID mouse assessed as weight loss at 30 mg/kg, ip; format: organism-based; set-up: dose 30 mg/kg, route intraperitoneal; conditions: in vivo
How it was run: (§5)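 HT29 xenograft-bearing scid mice dosed ip at 5 or 10 mg/kg on days 1, 5 and 9 (q4d), totalling 15 or 30 mg/kg. Vehicle-treated control group. Body weight, survival and signs of overt toxicity were recorded over the 35-day study.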

[36] = system: Mus musculus; assay: Toxicity in SCID mouse assessed as mortality at 15 mg/kg, ip; format: organism-based; set-up: dose 15 mg/kg, route intraperitoneal; conditions: in vivo; how it was run: as §5
[37] = system: Mus musculus; assay: Toxicity in SCID mouse assessed as mortality at 50 mg/kg, ip; format: organism-based; set-up: dose 50 mg/kg, route intraperitoneal; conditions: in vivo

SMILES | Activity [1] | GI50 [2] [nM] | GI50 [3] [nM] | GI50 [4] [nM] | GI50 [5] [nM] | GI50 [6] [nM] | GI50 [7] [nM] | GI50 [8] [nM] | GI50 [9] [nM] | GI50 [10] [nM] | GI50 [11] [nM] | GI50 [12] [nM] | GI50 [13] [nM] | GI50 [14] [nM] | GI50 [15] [nM] | GI50 [16] [nM] | GI50 [17] [nM] | GI50 [18] [nM] | GI50 [20] [nM] | GI50 [21] [nM] | also measured
COc1cc(-c2nc3ccccc3s2)ccc1OCCCCOc1cc2c(cc1OC)C(=O)N1CCC[C@H]1C=N2 | Dose-dependent effect | 339 | 339 | 309 | 1740 | 2400 | 1480 | 794 | 1620 | 1230 | 1230 | 2140 | 407 | 724 | 1620 | 2400 | 955 | 1230 | 525 | 257 | GI50 [19]: 302 nM
COc1cc(-c2nc3ccccc3s2)ccc1OCCCCCOc1cc2c(cc1OC)C(=O)N1CCC[C@H]1C=N2 | Dose-dependent effect | 21.9 | 20.4 | 74.1 | 204 | 214 | 61.7 | 56.2 | 219 | 39.8 | 178 | 331 | 24.6 | 97.7 | 288 | 178 | 200 | 200 | 89.1 | 14.1 | GI50 [19]: 33.9 nM; Activity [22]: 2.13%; Activity [23]: 64.95%; Activity [24]: 61.56%; Activity [25]: 20.32%; Activity [26]: 64.26%; Activity [27]: 2.7%; T/C [28]: 1%; T/C [29]: 0.65% and 0.62%; T/C [30]: 0.81%; T/C [31]: 0.72% and 0.2%; T/C [32]: 0.73% and 0.18%; T/C [33]: 0.76% and 0.16%; MTD [34]: < 50 mg/kg; Activity [35]: Non-toxic; Activity [36]: Non-toxic; Activity [37]: Non-toxic
COc1cc2c(cc1OCCCCC(=O)Nc1ccc(-c3nc4ccccc4s3)cc1)N=C[C@@H]1CCCN1C2=O | – | 1200 | 1740 | 1450 | 2450 | 2880 | – | 1620 | 2690 | 1550 | 1950 | 2240 | 1780 | 1860 | 2820 | 4470 | 2820 | 1660 | 2090 | 1950 | –
